# Source: ChEMBL document CHEMBL1154676, “Synthetic mRNA splicing modulator compounds with in vivo antitumor activity” (J Med Chem, 2009)
# The source made the active and inactive calls. The rule behind the calls is not given here.
# Assays:
# [1] = Cytotoxicity against human JeKo1 cells after 72 hrs by XTT assay; format: functional, cell-based; conditions: JeKo-1, 72 h
# Method in brief: (§1)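 Cells grown at 37 °C, 5% CO2; HFF in DMEM with 10% FBS, PrEC in prostate epithelial growth medium. Adherent lines seeded overnight, suspension lines same day; compounds diluted from DMSO stocks into media at various final concentrations, 72 h exposure. XTT reagent added 4 h, absorbance 490 nm (reference 690 nm). Growth as % of vehicle; IC50 from sigmoidal dose-response fit; mean ± SEM, three independent experiments.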
# PC-3 = test: Cytotoxicity against human PC3 cells after 72 hrs by XTT assay; format: functional, cell-based; conditions: PC-3, 72 h; method in brief: as §1
# WiDr = test: Cytotoxicity against human WiDr cells after 72 hrs by XTT assay; format: functional, cell-based; method in brief: as §1
# JVM-2 = test: Cytotoxicity against human JVM2 cells after 72 hrs by XTT assay; format: functional, cell-based; conditions: JVM-2, 72 h; method in brief: as §1
# HeLa [2] = test: Anticancer activity in human HeLa cells assessed as aggregation of SC35 and SF3b protein SAP155 at 10 uM after 4 hrs by immunofluorescence analysis; format: functional, cell-based
# Method in brief: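 HeLa cells on glass coverslips exposed 4 h to 10 μM compound in DMSO (DMSO-only control), fixed in cold methanol at −20 °C for 10 min. Stained with anti-SC35 or anti-SAP155 primary (1/100, 1 h, 37 °C), then Alexa Fluor 488 anti-mouse secondary (1/200). Splicing-factor distribution imaged by fluorescence microscopy at 60X.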
# HeLa [3] = test: Inhibition of spliceosome splicing activity in human HeLa cells assessed as mRNA products at 0.5 to 10 uM by autoradiography; format: cell-based
# JeKo-1 = test: Anticancer activity against human JeKo1 cells transplanted in Es-1/SCID mouse assessed as decrease in tumor volume at 50 to 100 mg/kg, iv measured after 25 days; format: functional, organism-based
# [4] = Chemical stability in phosphate buffer assessed as half life at pH 7.4 at 37 degC; format: physicochemical
Compound,IC50 [1],IC50 (PC-3),IC50 (WiDr),IC50 (JVM-2),Activity (HeLa [2]),Activity (HeLa [3]),Activity (JeKo-1),half-life [4]
CC(/C=C/[C@@H]1C[C@]2(CO2)CC(C)(C)O1)=C\C[C@H]1CC[C@@H](NC(=O)/C=C\[C@H](C)OC(=O)c2ccccc2)CC1,410 nM,4900 nM,410 nM,,,,,
CC(/C=C/[C@@H]1C[C@]2(CO2)CC(C)(C)O1)=C\C[C@H]1CC[C@@H](NC(=O)/C=C\[C@H](C)OC(=O)C2CCOCC2)CC1,450 nM,2000 nM,,,,,,
CC(/C=C/[C@@H]1C[C@]2(CO2)CC(C)(C)O1)=C\C[C@H]1CC[C@@H](NC(=O)/C=C\[C@H](C)OC(=O)N2CCN(C3CCCCCC3)CC2)CC1,,> 5000 nM,,> 1000 nM,,,,
CC(/C=C/[C@@H]1C[C@]2(CO2)CC(C)(C)O1)=C\C[C@H]1CC[C@@H](NC(=O)/C=C\[C@H](C)OC(=O)N2CCN(C)CC2)CC1,> 500 nM,> 2500 nM,> 1250 nM,> 500 nM,,,,
CC(/C=C/[C@@H]1C[C@]2(CO2)CC(C)(C)O1)=C\C[C@H]1CC[C@@H](NC(=O)/C=C\[C@H](C)OC(=O)c2ccco2)CC1,140 nM,3500 nM,140 nM,,,,,
CC(/C=C/[C@@H]1C[C@]2(CO2)CC(C)(C)O1)=C\C[C@H]1CC[C@@H](NC(=O)/C=C\[C@H](C)OC(=O)C2CCN(c3ccnc(C(F)(F)F)n3)CC2)CC1,> 1000 nM,> 10000 nM,> 1000 nM,,,,,
CC(/C=C/[C@@H]1C[C@]2(CO2)CC(C)(C)O1)=C\C[C@H]1CC[C@@H](NC(=O)/C=C\[C@H](C)OC(=O)c2cccn2C)CC1,390 nM,4300 nM,390 nM,,,,,
CC(/C=C/[C@@H]1C[C@]2(CO2)CC(C)(C)O1)=C\C[C@H]1CC[C@@H](NC(=O)/C=C\[C@H](C)OC(=O)N2CCN(CCO)CC2)CC1,> 500 nM,> 2500 nM,> 1250 nM,> 500 nM,,,,
CC(/C=C/[C@@H]1C[C@](O)(CCl)CC(C)(C)O1)=C\C[C@H]1CC[C@@H](NC(=O)/C=C\[C@H](C)OC(=O)N2CCN(C3CCCCCC3)CC2)CC1,,> 5000 nM,> 1250 nM,> 10000 nM,,,,
CC(/C=C/[C@@H]1C[C@]2(CO2)CC(C)(C)O1)=C\C[C@H]1CC[C@@H](NC(=O)/C=C\[C@H](C)OC(=O)C2CCN(C)CC2)CC1,> 1000 nM,10000 nM,,,,,,
COc1cccc(N2CCN(C(=O)O[C@@H](C)/C=C\C(=O)N[C@H]3CC[C@@H](C/C=C(C)/C=C/[C@@H]4C[C@]5(CO5)CC(C)(C)O4)CC3)CC2)c1,> 500 nM,> 2500 nM,> 1250 nM,> 500 nM,,,,
CC(/C=C/[C@@H]1C[C@]2(CO2)CC(C)(C)O1)=C\C[C@H]1OC[C@@H](NC(=O)/C=C\[C@H](C)OC(=O)C(C)C)CO1,150 nM,,,,Active,Active,Active,
CC(/C=C/[C@@H]1C[C@]2(CO2)CC(C)(C)O1)=C\C[C@H]1CC[C@@H](NC(=O)/C=C\[C@H](C)O)CC1,1600 nM,10000 nM,10000 nM,1500 nM,,,,
CC(=O)O[C@@H](C)/C=C\C(=O)N[C@H]1CC[C@@H](C/C=C(C)/C=C/[C@@H]2C[C@]3(CO3)CC(C)(C)O2)CC1,100 nM,,,,,,,
CC(=O)O[C@@H](C)/C=C\C(=O)N[C@@H]1C[C@H](C)[C@H](C/C=C(C)/C=C/[C@H]2O[C@](C)(O)C[C@@]3(CO3)[C@@H]2O)O[C@@H]1C,,,,,,,,4 h
CC(/C=C/[C@@H]1C[C@]2(CO2)CC(C)(C)O1)=C\C[C@H]1CC[C@@H](NC(=O)/C=C\[C@H](C)OC(=O)c2cccnc2)CC1,170 nM,8100 nM,170 nM,,,,,
